# From ChEMBL document CHEMBL4190362, “Synthesis, biological evaluation and quantitative structure-active relationships of 1,3-thiazolidin-4-one derivatives. A promising chemical scaffold endowed with high antifungal potency and low cytotoxicity” (Eur J Med Chem, 2017)
# Columns and labels:
# Staphylococcus aureus = assay: Antibacterial activity against Staphylococcus aureus assessed as inhibition of microbial growth incubated for 18 to 22 hrs by broth microdilution method; format: functional
# Outline: (§1)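 Broth microdilution in Mueller-Hinton II broth following NCCLS recommendations; compounds dissolved in DMSO.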
# Staphylococcus warneri = assay: Antibacterial activity against Staphylococcus warneri assessed as inhibition of microbial growth incubated for 18 to 22 hrs by broth microdilution method; format: functional; outline: as §1
# Enterococcus faecalis = assay: Antibacterial activity against Streptococcus faecalis assessed as inhibition of microbial growth incubated for 18 to 22 hrs by broth microdilution method; format: functional; outline: as §1
# Escherichia coli = assay: Antibacterial activity against Escherichia coli assessed as inhibition of microbial growth incubated for 18 to 22 hrs by broth microdilution method; format: functional; outline: as §1
# Proteus mirabilis = assay: Antibacterial activity against Proteus mirabilis assessed as inhibition of microbial growth incubated for 18 to 22 hrs by broth microdilution method; format: functional; outline: as §1
# Enterobacter = assay: Antibacterial activity against Enterobacter spp. assessed as inhibition of microbial growth incubated for 18 to 22 hrs by broth microdilution method; format: functional; outline: as §1
# Klebsiella oxytoca = assay: Antibacterial activity against Klebsiella oxytoca assessed as inhibition of microbial growth incubated for 18 to 22 hrs by broth microdilution method; format: functional; outline: as §1
# Candida albicans = assay: Antifungal activity against Candida albicans clinical isolates assessed as inhibition of microbial growth incubated for 24 hrs by broth microdilution method; format: functional
# Outline: (§2)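 Twenty-two clinical Candida isolates (8 C. albicans, 4 C. glabrata, 3 C. tropicalis, 3 C. krusei, 2 C. parapsilosis, 2 C. sake) were identified by colony morphology and biochemistry and subcultured at 35 °C for purity. Compounds were dissolved in DMSO and tested by broth microdilution in Sabouraud dextrose broth per NCCLS/CLSI/EUCAST guidance. Values are geometric mean MIC per species (µg/mL).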
# Nakaseomyces glabratus = assay: Antifungal activity against Candida glabrata clinical isolates assessed as inhibition of microbial growth incubated for 24 hrs by broth microdilution method; format: functional; outline: as §2
# Candida tropicalis = assay: Antifungal activity against Candida tropicalis clinical isolates assessed as inhibition of microbial growth incubated for 24 hrs by broth microdilution method; format: functional; outline: as §2
# Pichia kudriavzevii = assay: Antifungal activity against Candida krusei clinical isolates assessed as inhibition of microbial growth incubated for 24 hrs by broth microdilution method; format: functional; outline: as §2
# Candida parapsilosis = assay: Antifungal activity against Candida parapsilosis clinical isolates assessed as inhibition of microbial growth incubated for 24 hrs by broth microdilution method; format: functional; settings: Lodderomyces parapsilosis; outline: as §2
# [Candida] sake = Antifungal activity against Candida sake clinical isolates assessed as inhibition of microbial growth incubated for 24 hrs by broth microdilution method; format: functional; settings: Fermentozyma sake; outline: as §2
# [1] = Cytotoxicity against human Hep2 cells assessed as reduction in cell viability incubated for 24 hrs by trypan blue dye exclusion assay; format: cell-based; settings: HEp-2 cells
# Outline: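 Hep2 (human laryngeal epidermoid carcinoma) cells were exposed to five concentrations from 0.05 to 100 µg/mL for 24 h at 37 °C, and viability was scored by Trypan Blue exclusion as survival fraction. Controls were medium alone, DMSO-treated cells and 1 mM sodium nitroprusside. CC50 is the mean ± SD of at least three independent experiments.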
# [2] = Selectivity index, ratio of CC50 for human Hep2 cells to MIC for Candida albicans clinical isolates; format: toxicity; settings: HEp-2 cells, read-out: Selectivity Index
# Outline: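 Calculated as Hep2 CC50 (Trypan Blue exclusion, 24 h, 37 °C) divided by MIC against C. albicans.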
# [3] = tested on: Streptococcus alpha-hemolyticus (Streptococcus sp.); assay: Antibacterial activity against Streptococcus Streptococcus alpha hemolyticus assessed as inhibition of microbial growth incubated for 18 to 22 hrs by broth microdilution method
MIC (Staphylococcus aureus),MIC (Staphylococcus warneri),MIC (Enterococcus faecalis),MIC (Escherichia coli),MIC (Proteus mirabilis),MIC (Enterobacter),MIC (Klebsiella oxytoca),MIC (Candida albicans),MIC (Nakaseomyces glabratus),MIC (Candida tropicalis),MIC (Pichia kudriavzevii),MIC (Candida parapsilosis),MIC ([Candida] sake),SMILES,CC50 at 24 h [1],selectivity ratio [2],MIC [3]
≥ 256 µg/mL,≥ 256 µg/mL,≥ 256 µg/mL,≥ 256 µg/mL,≥ 256 µg/mL,≥ 256 µg/mL,≥ 256 µg/mL,2 µg/mL,2 µg/mL,4 µg/mL,8 µg/mL,8 µg/mL,8 µg/mL,CCCCC/C(C)=N\N=C1/NC(=O)CS1,71.8 µg/mL,35.5,≥ 256 µg/mL
≥ 256 µg/mL,≥ 256 µg/mL,≥ 256 µg/mL,≥ 256 µg/mL,≥ 256 µg/mL,≥ 256 µg/mL,≥ 256 µg/mL,2 µg/mL,1 µg/mL,2 µg/mL,8 µg/mL,16 µg/mL,16 µg/mL,C/C(=N/N=C1\NC(=O)CS1)c1cccs1,> 100 µg/mL,> 50,≥ 256 µg/mL
≥ 256 µg/mL,≥ 256 µg/mL,≥ 256 µg/mL,≥ 256 µg/mL,≥ 256 µg/mL,≥ 256 µg/mL,≥ 256 µg/mL,2 µg/mL,2 µg/mL,2 µg/mL,2 µg/mL,2 µg/mL,2 µg/mL,CC(C)=N/N=C1\NC(=O)CS1,68.4 µg/mL,34,≥ 256 µg/mL

# Continued, molecule first:
SMILES,MIC (Staphylococcus aureus),MIC (Staphylococcus warneri),MIC (Enterococcus faecalis),MIC (Escherichia coli),MIC (Proteus mirabilis),MIC (Enterobacter),MIC (Klebsiella oxytoca),MIC (Candida albicans),MIC (Nakaseomyces glabratus),MIC (Candida tropicalis),MIC (Pichia kudriavzevii),MIC (Candida parapsilosis),MIC ([Candida] sake),CC50 at 24 h [1],selectivity ratio [2],MIC [3]
O=C1CSC(NN=C2CCCC2)=N1,≥ 256 µg/mL,≥ 256 µg/mL,≥ 256 µg/mL,≥ 256 µg/mL,≥ 256 µg/mL,≥ 256 µg/mL,≥ 256 µg/mL,2 µg/mL,2 µg/mL,2 µg/mL,2 µg/mL,2 µg/mL,2 µg/mL,22.2 µg/mL,11.1,≥ 256 µg/mL
CC1CCC/C1=N/N=C1\NC(=O)CS1 (stereo unspecified),≥ 256 µg/mL,≥ 256 µg/mL,≥ 256 µg/mL,≥ 256 µg/mL,≥ 256 µg/mL,≥ 256 µg/mL,≥ 256 µg/mL,2 µg/mL,1 µg/mL,8 µg/mL,2 µg/mL,2 µg/mL,2 µg/mL,52.8 µg/mL,26,≥ 256 µg/mL
CC1CC/C(=N/N=C2\NC(=O)CS2)C1 (stereo unspecified),≥ 256 µg/mL,≥ 256 µg/mL,≥ 256 µg/mL,≥ 256 µg/mL,≥ 256 µg/mL,≥ 256 µg/mL,≥ 256 µg/mL,2 µg/mL,2 µg/mL,2 µg/mL,2 µg/mL,2 µg/mL,2 µg/mL,50.8 µg/mL,25,≥ 256 µg/mL
